From ChEMBL document CHEMBL1156317, “Design and synthesis of conformationally constrained N,N-disubstituted 1,4-diazepanes as potent orexin receptor antagonists” (Bioorg Med Chem Lett, 2010)
One block for each molecule: values may come before it.

Key:
[1] = target: T1, Orexin/Hypocretin receptor type 1 (Homo sapiens, UniProt O43613); assay: Binding affinity to OX1 receptor by radioligand displacement assay
T1 sequence (O43613 whole entry): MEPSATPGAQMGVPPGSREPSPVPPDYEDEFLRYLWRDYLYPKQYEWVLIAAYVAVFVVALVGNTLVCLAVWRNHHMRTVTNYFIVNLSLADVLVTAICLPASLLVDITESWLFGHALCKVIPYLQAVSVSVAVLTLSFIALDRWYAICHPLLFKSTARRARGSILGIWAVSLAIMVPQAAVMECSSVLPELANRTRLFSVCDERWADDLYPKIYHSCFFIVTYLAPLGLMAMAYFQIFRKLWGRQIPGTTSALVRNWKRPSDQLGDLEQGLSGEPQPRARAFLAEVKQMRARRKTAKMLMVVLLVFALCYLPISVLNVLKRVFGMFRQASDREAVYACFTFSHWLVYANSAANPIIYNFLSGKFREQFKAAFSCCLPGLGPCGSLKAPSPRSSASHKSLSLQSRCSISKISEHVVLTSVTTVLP
In short: (§1)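 Displacement of a high-affinity radioligand bound to human orexin receptors. Values expressed as Ki.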

Orexin receptor type 2 [2] = target: T2, Orexin receptor type 2 (Homo sapiens, UniProt O43614); assay: Binding affinity to OX2 receptor by radioligand displacement assay; in short: as §1
T2 sequence (O43614 whole entry): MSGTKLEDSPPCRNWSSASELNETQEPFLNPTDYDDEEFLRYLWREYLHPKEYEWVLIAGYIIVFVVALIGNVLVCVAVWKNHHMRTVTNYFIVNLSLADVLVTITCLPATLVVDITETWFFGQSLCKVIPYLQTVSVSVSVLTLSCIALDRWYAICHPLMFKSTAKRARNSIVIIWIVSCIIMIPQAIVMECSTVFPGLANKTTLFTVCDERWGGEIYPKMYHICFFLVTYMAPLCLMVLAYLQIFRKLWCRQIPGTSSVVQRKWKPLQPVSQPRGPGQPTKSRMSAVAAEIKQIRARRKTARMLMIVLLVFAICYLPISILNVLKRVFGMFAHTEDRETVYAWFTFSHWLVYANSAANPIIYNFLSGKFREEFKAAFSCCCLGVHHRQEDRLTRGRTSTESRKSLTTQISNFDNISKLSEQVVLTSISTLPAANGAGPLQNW

[3] = target: T1, Orexin/Hypocretin receptor type 1; assay: Antagonist activity at OX1 receptor assessed as inhibition of calcium flux by FLIPR assay; type: functional
In short: (§2)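 FLIPR assay on human orexin receptors, with calcium flux as the functional read-out of antagonism. Values expressed as IC50.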

Orexin receptor type 2 [4] = target: T2, Orexin receptor type 2; assay: Antagonist activity at OX2 receptor assessed as inhibition of calcium flux by FLIPR assay; type: functional; in short: as §2
[5] = Drug level in Sprague-Dawley rat plasma at 2 mg/kg, iv after 30 mins; type: ADME, organism-based; parameters: dose 2 mg/kg, route intravenous
In short: (§3)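 Rats aged seven to ten weeks, anesthetized with isoflurane (5% in oxygen to induce, 2% by nose cone to maintain), kept at 37 °C. Compound given by tail-vein infusion at 2 mg/kg over 30 min. At the end of infusion, CSF taken from the cisterna magna, then plasma by cardiac puncture, then the brain harvested. All samples frozen on dry ice and analysed for compound levels.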

[6] = Drug level in Sprague-Dawley rat brain at 2 mg/kg, iv after 30 mins; type: ADME, organism-based; parameters: dose 2 mg/kg, route intravenous; settings: read-out: Drug uptake; in short: as §3
[7] = Drug level in Sprague-Dawley rat CSF at 2 mg/kg, iv after 30 mins; type: ADME, organism-based; parameters: dose 2 mg/kg, route intravenous; settings: cerebrospinal fluid, read-out: Drug uptake; in short: as §3
[8] = Ratio of drug level in brain to plasma in Sprague-Dawley rat at 2 mg/kg, iv after 30 mins; type: ADME, organism-based; parameters: dose 2 mg/kg, route intravenous
In short: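 Male/female unspecified Sprague–Dawley rats, 7–10 weeks old, under isoflurane anaesthesia (5% induction, 2% maintenance via nose cone) on a 37 °C warming blanket; compound given by tail-vein infusion, 2 mg/kg over 30 min. At end of infusion CSF taken from cisterna magna, plasma by cardiac puncture, brain harvested; samples frozen on dry ice and compound levels measured to give brain/plasma ratio.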

[9] = Protein binding in human; type: ADME, organism-based; settings: in vivo, read-out: PB (converted)
[10] = Protein binding in rat; type: ADME, organism-based; settings: in vivo, read-out: PB (converted)
[11] = Lipophilicity, log P of the compound; type: physicochemical; settings: octanol/water
[12] = Oral bioavailability in rat at 10 mg/kg; type: ADME, organism-based; settings: in vivo
In short: (§4)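 Rats dosed orally at 10 mpk in VitE-TPGS and intravenously at 2 mpk in DMSO.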

[13] = Oral bioavailability in dog; type: ADME, organism-based, Canis lupus familiaris; settings: in vivo
[14] = Clearance in rat at 10 mg/kg, po and 2 mg/kg, iv; type: ADME, organism-based; settings: in vivo; in short: as §4
[15] = Clearance in dog; type: ADME, organism-based, Canis lupus familiaris; settings: in vivo
[16] = Half life in rat at 10 mg/kg, po and 2 mg/kg, iv; type: ADME, organism-based; settings: in vivo; in short: as §4
[17] = Half life in dog; type: ADME, organism-based, Canis lupus familiaris; settings: in vivo
[18] = AUC (0 to 24 hrs) in rat at 10 mg/kg, po and 2 mg/kg, iv; type: ADME, organism-based; settings: plasma; in short: as §4
[19] = AUC (0 to 24 hrs) in dog; type: ADME, organism-based, Canis lupus familiaris; parameters: time < 24 hr; settings: plasma
[20] = Cmax in rat at 10 mg/kg, po and 2 mg/kg, iv; type: ADME, organism-based; settings: in vivo; in short: as §4
[21] = Cmax in dog; type: ADME, organism-based, Canis lupus familiaris; settings: in vivo
[22] = Apparent permeability across pig LLC-PK1 cells; type: ADME, cell-based, Sus scrofa
LLC-PK1 = assay: Ratio of permeability from basolateral to apical side over apical to basolateral side in pig LLC-PK1 cells expressing MDR1

Compound: Cc1ccc(-n2nccn2)c(C(=O)N2CC3CC(C2)N(c2ncc4ccccc4n2)C3)c1 (single isomer, unassigned; enantiomer B)
Ki [1]: 0.7 nM
Ki (Orexin receptor type 2 [2]): 0.9 nM
IC50 [3]: 24 nM
IC50 (Orexin receptor type 2 [4]): 44 nM
concentration at 0.5 h [5]: 835 nM
concentration at 0.5 h [6]: 690 nM
concentration at 0.5 h [7]: 60 nM
Kp at 0.5 h [8]: 0.8
fraction unbound [9]: 0.064
fraction unbound [10]: 0.073
logP [11]: 2.6
bioavailability [12]: 2%
bioavailability [13]: 8%
clearance [14]: 45 mL/min/kg
clearance [15]: 24 mL/min/kg
half-life [16]: 42 min
half-life [17]: 54 min
AUC(0-t) [18]: 0.23 µM·h
AUC(0-t) at 24 h [19]: 0.49 µM·h
Cmax [20]: 150 nM
Cmax [21]: 510 nM
Papp [22]: 37 ×10⁻⁶ cm/s
Ratio (LLC-PK1): 0.9

Compound: Cc1ccc(-n2nccn2)c(C(=O)N2CC3CC(C2)N(c2ncc4ccccc4n2)C3)c1 (racemic)
Ki [1]: 2.3 nM
Ki (Orexin receptor type 2 [2]): 3.6 nM
IC50 [3]: 42 nM
IC50 (Orexin receptor type 2 [4]): 65 nM

Compound: Cc1ccc(-n2nccn2)c(C(=O)N2CC3CC2CN(c2ncc4ccccc4n2)C3)c1 (stereo unspecified)
Ki [1]: 12 nM
Ki (Orexin receptor type 2 [2]): 11 nM
IC50 [3]: 77 nM
IC50 (Orexin receptor type 2 [4]): 110 nM

Compound: Cc1ccc(-n2nccn2)c(C(=O)N2CCC3CC2CN3c2ncc3cc(F)ccc3n2)c1 (racemic)
Ki [1]: 870 nM
Ki (Orexin receptor type 2 [2]): 260 nM
IC50 [3]: > 5700 nM
IC50 (Orexin receptor type 2 [4]): > 10000 nM

Compound: Cc1ccc(-n2nccn2)c(C(=O)N2CCCN(c3ncc4ccccc4n3)CC2)c1
IC50 [3]: 29 nM
IC50 (Orexin receptor type 2 [4]): 27 nM
concentration at 0.5 h [5]: 664 nM
concentration at 0.5 h [6]: 462 nM
concentration at 0.5 h [7]: 19 nM
Kp at 0.5 h [8]: 0.7
fraction unbound [9]: 0.024
fraction unbound [10]: 0.029
logP [11]: 2.91
bioavailability [12]: 2%
bioavailability [13]: 16%
clearance [14]: 53 mL/min/kg
clearance [15]: 12 mL/min/kg
half-life [16]: 18 min
half-life [17]: 78 min
AUC(0-t) [18]: 0.19 µM·h
AUC(0-t) at 24 h [19]: 0.44 µM·h
Cmax [20]: 300 nM
Cmax [21]: 230 nM

More lines, in order of falling IC50 [3], values ahead:

Ki [1]: 1700 nM
Ki (Orexin receptor type 2 [2]): 3500 nM
IC50 [3]: 3900 nM
IC50 (Orexin receptor type 2 [4]): 3700 nM
Compound: Cc1ccc(-n2nccn2)c(C(=O)N2CC3CC2CCN3c2ncc3cc(F)ccc3n2)c1 (racemic)

Ki [1]: 110 nM
Ki (Orexin receptor type 2 [2]): 155 nM
IC50 [3]: 2500 nM
IC50 (Orexin receptor type 2 [4]): 6200 nM
Compound: Cc1ccc(-n2nccn2)c(C(=O)N2CC3CC(C2)N(c2ncc4ccccc4n2)C3)c1 (single isomer, unassigned; enantiomer A)

Ki [1]: 1 nM
Ki (Orexin receptor type 2 [2]): 0.2 nM
IC50 [3]: 36 nM
IC50 (Orexin receptor type 2 [4]): 27 nM
Compound: Cc1ccc(-n2nccn2)c(C(=O)N2CCCN(c3ncc4cc(F)ccc4n3)CC2)c1
